For 17 compounds, Activity results are on record in ChEMBL document CHEMBL2311369, “Synthesis and anticonvulsant activity of new phenytoin derivatives” (Eur J Med Chem, 2013).

Data set [1] relates to Mus musculus. Briefly: Anticonvulsant activity in albino mouse assessed as protection against subcutaneous metrazol-induced seizures at 100 mg/kg, po administered 60 mins prior challenge measured over 20 mins. In kind it is functional. The method, boiled down: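 Adult albino mice (20–25 g, both sexes), groups of six, dosed orally with 100 mg/kg; a separate group of six serves as control. Pentylenetetrazole 85 mg/kg given s.c. 60 min after dosing. Each mouse is watched alone for 20 min for tonic-clonic convulsions lasting at least 5 s. Mice without generalized convulsions count as protected; result is % protection.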

In data set [2] the test system is Mus musculus. Briefly: Anticonvulsant activity in albino mouse assessed as protection against maximal electroshock-induced seizures measuring mean convulsion threshold at 100 mg/kg, po after 60 mins. In kind it is functional. Put shortly:
(§1)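 Adult albino mice (20–25 g, both sexes), groups of six, dosed orally with compound suspended in 1% Tween 80; vehicle controls. 60 min later, ear-electrode current ramped from 1 mA in 0.1 mA/0.2 s steps at 50 Hz until tonic hind-limb extension. Read-out is mean maximal tolerated current (mA), reported as mean ± S.E. of 5–6 animals. One-way ANOVA with Tukey post test versus control.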

The subject of data set [3] is Mus musculus. In words: Neurotoxicity in albino mouse assessed as neurological deficit at 100 mg/kg, ip measured after 1 hr for period of 300 seconds by rotarod test. Set-up: dose 100 mg/kg, route intraperitoneal. The note with it: in vivo. In kind it is toxicity, organism-based. The method, boiled down: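 Rotarod at 6 rpm with a 3 cm rod. Male albino mice get two training sessions of 10 and 15 min first. Compound given i.p. at 100 mg/kg in 1% Tween 80, groups of six; vehicle-treated controls. Mice are retested 1 h later. Result is % of mice unable to stay on the rod for 300 s.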

Data set [4] deals with Mus musculus. In words: Anticonvulsant activity in albino mouse assessed as protection against maximal electroshock-induced seizures measuring mean convulsion threshold at 30 mg/kg, po after 60 mins. In kind it is functional. The method, boiled down:
as §1

As to `CCNc1nnc(CN2C(=O)NC(c3ccccc3)(c3ccccc3)C2=O)s1`, the Activity worked out at 60% with Mus musculus [1] and 5 mA in the data set on Mus musculus [2].
The like results for `Cc1ccc(Nc2nnc(CN3C(=O)NC(c4ccccc4)(c4ccccc4)C3=O)s2)cc1` were, in that order, 40% and 5.2 mA.
Consider `COc1ccc(Nc2nnc(CN3C(=O)NC(c4ccccc4)(c4ccccc4)C3=O)s2)cc1`, for which the Activity with Mus musculus [1] amounted to 20%; in the data set with Mus musculus [2] it was 4 mA.
Take `O=C1NC(c2ccccc2)(c2ccccc2)C(=O)N1Cc1nnc(Nc2ccc(Cl)cc2)s1`: the figures for the Activity in the data set on Mus musculus [1] and in the data set with Mus musculus [2] were 0% and 4.25 mA, respectively.
The corresponding values for `CCn1c(S)nnc1CN1C(=O)NC(c2ccccc2)(c2ccccc2)C1=O` are 40% and 5.8 mA.
As for `O=C1NC(c2ccccc2)(c2ccccc2)C(=O)N1Cc1nnc(S)n1-c1ccccc1`, the Activity in the data set with Mus musculus [3] is recorded as 33.33%; in the data set on Mus musculus [1], 40%; with Mus musculus [2] it was 6.6 mA.
With `Cc1ccc(-n2c(S)nnc2CN2C(=O)NC(c3ccccc3)(c3ccccc3)C2=O)cc1`, the Activity with Mus musculus [1] is recorded as 20%; in the data set with Mus musculus [2] it was 6.6 mA.
For `COc1ccc(-n2c(S)nnc2CN2C(=O)NC(c3ccccc3)(c3ccccc3)C2=O)cc1`, the Activity is recorded as 50% with Mus musculus [3], 40% in the data set on Mus musculus [1] and 6.6 mA in the data set on Mus musculus [2].
Take `O=C1NC(c2ccccc2)(c2ccccc2)C(=O)N1Cc1nnc(S)n1-c1ccc(Cl)cc1`: the Activity in the data set with Mus musculus [1] came to 40%; in the data set on Mus musculus [2], 6.2 mA.
`O=C1NC(c2ccccc2)(c2ccccc2)C(=O)N1Cc1nnc(S)o1`: the values for the Activity in the data set on Mus musculus [3], with Mus musculus [1] and in the data set on Mus musculus [2] were 40%, 80% and 5.5 mA, respectively.
For `CCNC(=S)NNC(=O)CN1C(=O)NC(c2ccccc2)(c2ccccc2)C1=O`, the Activity stood at 40% with Mus musculus [1] and 5.2 mA in the data set on Mus musculus [2].
Regarding `O=C(CN1C(=O)NC(c2ccccc2)(c2ccccc2)C1=O)NNC(=S)Nc1ccccc1`, the Activity is reported as 0% with Mus musculus [3], 50% with Mus musculus [1], 6.143 mA in the data set on Mus musculus [4] and 8.4 mA with Mus musculus [2].
Regarding `Cc1ccc(NC(=S)NNC(=O)CN2C(=O)NC(c3ccccc3)(c3ccccc3)C2=O)cc1`, the Activity in the data set on Mus musculus [1] is on record as 60%; in the data set with Mus musculus [2], 5.8 mA.
Regarding `COc1ccc(NC(=S)NNC(=O)CN2C(=O)NC(c3ccccc3)(c3ccccc3)C2=O)cc1`, the Activity was 16.67% with Mus musculus [3], 80% in the data set with Mus musculus [1] and 4 mA in the data set with Mus musculus [2].
In the case of `O=C(CN1C(=O)NC(c2ccccc2)(c2ccccc2)C1=O)NNC(=S)Nc1ccc(Cl)cc1`, the Activity turned out to be 0% in the data set with Mus musculus [1] and 5.4 mA in the data set on Mus musculus [2].
The corresponding values for `O=C1NC(c2ccccc2)(c2ccccc2)C(=O)N1Cc1nnc(Nc2ccccc2)s1` are 60% and 5 mA.
The corresponding values for `O=C1NC(=O)C(c2ccccc2)(c2ccccc2)N1` [PHENYTOIN] are 80% and 7.25 mA.
